Screening results (PubChem BioAssay)
NS3 helicase inh: HCV NS3 helicase inhibition; NS3 helicase DNA unwinding, Cy5 molecular beacon fluorescence; inhibition, % at 10.9 µM; 0.56% of 290,000 active; AID 1800;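 active = inhibition above the mean of all tested compounds plus 3 SD, set per campaign, cut at about 35% in these data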
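System: Hepatitis C virus NS3 helicase domain fragment enzyme | Reagent: Annealed dual-labelled DNA beacon duplex, ATP-started | Compound dosing: 10.9 µM single point, 0.8% DMSO | Incubation: 1 h reaction at 25 °C, ATP-initiated | Technique: Cy5 fluorescence | Evaluation: Percent inhibition from t60/t0 fluorescence ratio | Benchmarks: Low DMSO, high thioflavine S at 110 µM | Replication: Singlicate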
GPR7 antag: antagonists of human GPR7 (neuropeptides B/W receptor 1) | P48145 | GPR7-expressing cells, fluorescence antagonist assay | inhibition, % at 4.4 µM | 1.1% of 290,000 active | AID 1861; in the data active = inhibition above about 16%, passing the limit was not always enough;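 also: cells stimulated with the agonist NPW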
HCV core dimer: blocks dimerization of HCV core protein. TR-FRET GST/Flag-core106 dimerization, 1536-well. inhibition, % at 5 µM. 0.33% of 300,000 active. AID 1899;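 active = inhibition above the mean of all tested compounds plus 3 SD, set per screening campaign, cut at about 45% in these data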
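Test system: GST/Flag-tagged HCV core106 proteins; Medium: KF-containing HEPES buffer, pH 7.45, DTT, CHAPS, BSA; Times: compound-protein-antibody incubation 4 h at 22.5 °C; Detection: TR-FRET 671 and 617 nm emission; Benchmarks: wells lacking GST-core106 and wells with excess unlabelled core106.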
DNA FID counter-1: fluorescent intercalator displacement, NS3 helicase counter-screen; DNA fluorescent intercalator displacement, fluorescence; inhibition, % at 7.9 µM; 0.17% of 290,000 active;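 also: higher means more ethidium bromide displaced from hairpin DNA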
pCIP destab: lowers stability of the mouse p/CIP coactivator protein. Q05BA5. F442A p/CIP-EGFP cells, EGFP fluorescence, 16 h. decrease of EGFP signal, % at 10 µM. 0.01% of 290,000 active. AID 1984;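 active = EGFP signal decrease of at least 30% at 10 µM or well 3 SD below plate mean, unless failing retest; inactive = the rest, including hits failing retest or dose response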
NS3 helicase cf: HCV NS3 helicase inhibition, confirmation assay; 31% of 1,600 active; shares compounds with NS3 helicase inh; NS3 helicase DNA unwinding, Cy5 molecular beacon fluorescence; inhibition, % at 10.9 µM; AID 1943;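 active = inhibition above the mean of all tested compounds plus 3 SD, cutoff set per campaign, cut at about 36% in these data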
DNA FID counter-2: displaces DNA intercalator in HCV helicase counter-screen; shares compounds with NS3 helicase inh; DNA fluorescent intercalator displacement, fluorescence; inhibition, % at 7.9 µM; 4% of 1,600 active; AID 1945;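 also: higher means more displacement of ethidium bromide from the DNA hairpin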
DNA FID DR: displaces fluorescent intercalator from DNA, HCV helicase counter-screen | shares compounds with NS3 helicase inh | 120 tested, under 10 active | AID 2172 | fluorescent intercalator displacement from DNA, fluorescence | IC50, µM; call rule not given here
Of the large screens only hits and unclear results are named; the others gave an inactive call (follow-up assays come after a bar, where shown). The list is not random: actives were taken first. Their share in the collection is about 1.9%. Rule as the data show it, unless noted: active = inhibition above about 37%; inactive = the rest.

Cc1cc(C)nc(OC(C(=O)O)C(OCCc2ccccc2)(c2ccccc2)c2ccccc2)n1 (configuration not stated)	NS3 helicase inh 36.6 | NS3 helicase cf 107.0 | DNA FID counter-2 inactive
COc1cc2c(cc1NC(=O)CSc1nnc(Cc3cccs3)n1Cc1ccco1)oc1ccccc12	none
O=C(CC(SCc1ccco1)c1ccc(O)cc1)c1cccs1 (configuration not stated)	NS3 helicase inh 69 | NS3 helicase cf inactive | DNA FID counter-2 inactive
O=C(c1ccco1)N1CCN(C(=O)c2[nH]ncc2[N+](=O)[O-])CC1	NS3 helicase inh 37 | NS3 helicase cf inactive | DNA FID counter-2 inactive
COc1ccc(N(CC(=O)NCCC2=CCCCC2)S(=O)(=O)c2c(C)[nH]c(=O)[nH]c2=O)cc1	NS3 helicase inh 37 | NS3 helicase cf inactive | DNA FID counter-2 inactive
CC(C)C(OC(=O)CN1C(=O)c2ccccc2C1=O)C(=O)NC1CCCCC1 (configuration not stated)	none
CC1(C)CC(=O)C2=C(C1)N(c1ccc(F)cc1)C(=O)C2(NC(=O)c1ccccc1)C(F)(F)F (configuration not stated)	NS3 helicase inh 49.3 | NS3 helicase cf inactive | DNA FID counter-2 inactive
CCCCOc1ccc(N2C(=O)CC(N(O)c3ccccc3)C2=O)cc1 (configuration not stated)	NS3 helicase inh 37 | NS3 helicase cf inactive | DNA FID counter-2 inactive
Cc1ccc(S(=O)(=O)N(Cc2ccc(C(F)(F)F)cc2)C(=O)N2CCN(C)CC2)cc1	none (no result: NS3 helicase inh, GPR7 antag, DNA FID counter-1, pCIP destab)
O=C(NNC(=S)NC(=O)c1ccccc1)c1ccc([N+](=O)[O-])cc1	none
CCCC[C@@H]1CNCCN1CCc1cccc2ccccc12	none (no result: NS3 helicase inh, GPR7 antag, DNA FID counter-1, pCIP destab)
COC(c1ccc(Cl)cc1)(c1ccc(Cl)cc1)C(Oc1nc(C)cc(C)n1)C(=O)O (configuration not stated)	NS3 helicase inh 36.9 | NS3 helicase cf 36.2 | DNA FID counter-2 inactive
O=C(NCC(=O)N1CCN(c2ccccc2O)CC1)c1ccc(Br)o1	none (no result: NS3 helicase inh, GPR7 antag, DNA FID counter-1, pCIP destab)
O=C(COC(=O)CCc1nc2ccccc2s1)Nc1nc(-c2ccccc2)cs1	none
CCCCCC/C(C)=C1/SC(=S)NC1=O	NS3 helicase inh 40 | NS3 helicase cf inactive | DNA FID counter-2 inactive
Cc1nn(CCc2nc(-c3ccco3)cs2)c2[nH]c(=O)cc(C(F)(F)F)c12	NS3 helicase inh 46 | NS3 helicase cf 72 | DNA FID counter-2 inactive
O=C(Nc1ccc(Oc2ccc(Cl)cc2)c(Cl)c1)c1cc(I)cc(I)c1O	NS3 helicase inh 47 | NS3 helicase cf 84 | DNA FID counter-2 inactive
CCN(CC)CC(O)COc1ccccc1C(=O)CCc1ccccc1 (configuration not stated)	none
CCCNc1c(F)c(F)c2c(C)c3ccccc3nc2c1F	NS3 helicase inh 41 | NS3 helicase cf inactive | DNA FID counter-2 inactive
Cc1ccc(-c2cc(-c3ccco3)c3c(N)c(C(=O)NN)oc3n2)cc1	NS3 helicase inh 42 | NS3 helicase cf inactive | DNA FID counter-2 inactive
COc1ccc(OC)c(C2=NOC(C(=O)NCc3cccs3)C2)c1 (configuration not stated)	none
Cc1ccnc(N/C=C(/NC(=O)c2ccccc2)C(=O)N/N=C\c2ccc(Cl)cc2)n1	none
CC1CCCN(C(=O)c2cccc(S(=O)(=O)Nc3cc(C(F)(F)F)ccc3Cl)c2)C1 (configuration not stated)	NS3 helicase inh 44.3 | NS3 helicase cf 57.0 | DNA FID counter-2 inactive
NC(=O)c1sc2nc(-c3ccco3)ccc2c1N	NS3 helicase inh 74 | NS3 helicase cf inactive | DNA FID counter-2 inactive
Cc1cccc(NC(=S)Nc2ccc(N3CCOCC3)cc2)c1C	NS3 helicase inh 40 | NS3 helicase cf inactive | DNA FID counter-2 inactive
OCC1(CCc2ccccc2)CCN(Cc2cc(Cl)ccc2O)CC1	none
